Assay outcomes from PubChem.
TAAR1 antagonist: human TAAR1 antagonism | Q96RJ0 | CHO RD-HGA16 TAAR1, Fluo-8 calcium fluorescence, antagonist | inhibition, % at 3 µM | actives 1.5% (n = 360,000) | AID 624466;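 active means inhibition above a per-plate cutoff, the mean inhibition of test compounds on that plate plus 3 SD, cut at about 49% in these data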
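Test system: RD-HGA16 CHO cells with stable hTAAR1 and Gα16 / Probe or stimulus: EC80 β-phenethylamine stimulus / Times: seeding 17-24 h prior, 75-min 37 °C, 30-min RT dye loading / Detection: Fluo-8 calcium-sensitive fluorescence / Read-out basis: % inhibition scaled between DMSO and EC80 PEA controls / Repeats: singlicate, one well per test compound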
M4 antag: antagonists of human muscarinic M4 receptor (CHRM4); P08173; inhibition, % at 3 µM; actives 0.73% (n = 360,000); AID 624125; CHO-hM4 cells, ACh EC80, Fluo-8 calcium fluorescence;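 active means inhibition above its plate's cutoff, the mean inhibition of sample wells plus 3 SD, cut at about 27% in these data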
Target sequence (P08173 whole entry, looked up): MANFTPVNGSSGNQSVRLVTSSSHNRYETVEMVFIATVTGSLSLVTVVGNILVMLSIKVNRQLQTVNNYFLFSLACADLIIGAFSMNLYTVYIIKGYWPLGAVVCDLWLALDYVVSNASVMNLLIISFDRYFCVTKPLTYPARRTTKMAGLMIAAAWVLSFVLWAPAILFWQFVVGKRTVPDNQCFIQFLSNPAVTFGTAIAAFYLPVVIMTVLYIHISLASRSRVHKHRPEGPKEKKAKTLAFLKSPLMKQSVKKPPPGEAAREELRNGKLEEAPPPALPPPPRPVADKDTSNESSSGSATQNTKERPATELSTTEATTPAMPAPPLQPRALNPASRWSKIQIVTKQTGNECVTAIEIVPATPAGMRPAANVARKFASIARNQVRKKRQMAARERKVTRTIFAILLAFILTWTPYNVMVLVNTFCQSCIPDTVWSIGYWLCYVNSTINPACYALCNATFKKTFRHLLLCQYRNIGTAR
M4 PAM: positive allosteric modulators of human muscarinic M4 receptor | CHO-K1 hM4/Gqi5, Fluo-8 calcium fluorescence, ACh EC20; 0% = ACh EC20, 100% = maximal ACh | AID 624126 | P08173 | actives 0.4% (n = 360,000) | activation, % at 3 µM;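 active means activation above its plate's cutoff, the mean activation of sample wells plus 3 SD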
TAAR1 agonist: agonists of human TAAR1. Q96RJ0. CHO RD-HGA16 TAAR1, Fluo-8 calcium fluorescence; vehicle wells 0%, saturating PEA agonist 100%. activation, % at 3 µM. actives 0.99% (n = 360,000). AID 624467;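 active means activation above the mean activation of all test compounds in the run plus 3 SD, cut at about 38% in these data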
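Test system: RD-HGA16 (CHO) cells co-expressing Gα16 and hTAAR1 / Benchmarks: DMSO vehicle as 0%, PEA at EC100 as 100% / Repeats: no replicates (n 1) / Measure: % activation from peak over basal fluorescence ratio, DMSO-to-PEA scaled / Timing: 17-24 h plating, Fluo-8 75 min 37 °C, 30 min RT / Technique: kinetic Fluo-8 calcium fluorescence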
CHRM4 agonist: agonists of human muscarinic M4 receptor (CHRM4); AID 624127; CHO-K1 hM4/Gqi5, Fluo-8 calcium fluorescence; vehicle 0%, full acetylcholine response 100%; actives 0.14% (n = 360,000); activation, % at 3 µM; P08173;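 active means activation above the run mean over all test wells plus 3 SD, cut at about 32% in these data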;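 further: peak over basal fluorescence ratio per well then scaled between controls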
A number is an active result; 0 = inactive; - = not tested or not shown. Shown are actives, neighbours in structure and some others; about 3% of the full set was active somewhere.

SMILES | TAAR1 antagonist | M4 antag | M4 PAM | TAAR1 agonist | CHRM4 agonist
NC(Cc1ccc(C(F)(F)F)cc1)c1csc(Nc2ncccn2)n1 (configuration not stated) | 0 | 0 | 0 | 0 | 0
CCOc1ccccc1C(=O)OCC(=O)NCC1CCCCC1 | 0 | 42 | 0 | 0 | 0
O=[N+]([O-])c1cccc(NC(=S)NCCc2ccccc2)c1 | 0 | 0 | 0 | 0 | 0
CC(=O)C1=C(O)CCC1=NCCc1ccccc1 | 0 | 0 | 0 | 0 | 0
Cc1ccnc2nc(C(=O)OCC(=O)NC3CCCC(C)C3C)nn12 (configuration not stated) | 0 | 0 | 21 | 0 | 0
Cc1ccc2nc(/C(C#N)=C\c3ccc(N4CCOCC4)o3)[nH]c2c1 | 0 | 0 | 0 | 43.1 | 0
Clc1ccc(C(Cn2ccnc2)OCc2c(Cl)cccc2Cl)c(Cl)c1 (configuration not stated) | 51.0 | 0 | 0 | 0 | 0
O=C(NCc1ccccc1)[C@@H]1CCCN1C(=O)[C@H]1CCCN1C(=O)c1ccccc1 | 0 | - | - | 0 | -
Cc1ccc(S(=O)(=O)N2CCC(c3nc4c(nnn4Cc4ccccc4)c(=O)[nH]3)CC2)cc1 | 0 | 75 | 0 | 0 | 0
CN1CCCN(C(c2ccccc2)c2ccc(Cl)cc2)CC1 (configuration not stated) | 0 | 82.9 | 0 | 0 | 0
CCOc1cc2c(C#N)c(N3CCCCC3)nc(N)c2c(N)n1 | 0 | 0 | 0 | 0 | 0
CCC1CCCCN1S(=O)(=O)c1ccc(NC(=O)c2ccncc2)cc1 (configuration not stated) | 0 | 0 | 0 | 0 | 0
CCNc1ccc(Br)cc(C(=O)/C=C/c2ccc(Cl)cc2Cl)c1=O | 0 | 40 | 0 | 0 | 0
CC(=O)C1CCC2C3CCC4CC(=O)CCC4(C)C3C(O)CC12C (configuration not stated) | 0 | 0 | 0 | 0 | 0
CC(C)NC(=O)c1ccc(NC(=O)CC2SC(N3CCCC3)=NC2=O)cc1 (configuration not stated) | 0 | 0 | 0 | 0 | 0
COC(=O)C1=C(C)N(Cc2ccccc2C(F)(F)F)C(=NCc2cccc(C(F)(F)F)c2)NC1c1cccc(Cl)c1 (configuration not stated) | 0 | - | - | 0 | -
COc1ccc(/C=N/Nc2cc(C)nc3ccccc23)cc1 | 0 | 0 | 0 | 0 | 0
CN(C)c1ccc(Sc2ccc3nc(N)nc(N)c3c2)cc1 | 0 | 0 | 0 | 44 | 0
Cc1ccc(C2=NNC(c3ccc(Cl)cc3)=Nc3ccccc32)o1 | 0 | 0 | 25.3 | 0 | 0
COc1ccc(Cl)c2sc(NC(=O)C3=COCCO3)nc12 | 0 | 0 | 0 | 0 | 0
O=C(NCc1cc(C(F)(F)F)ccc1Cl)c1cccc2c1C(=O)c1ccc(N3CCC(N4CCCCC4)CC3)cc1S2(=O)=O | 59 | 0 | 0 | 0 | 0
CC(=O)c1c(C)[nH]c(C(=O)COC(=O)C2(C)CC2(Cl)Cl)c1C (configuration not stated) | 55.8 | 0 | 0 | 0 | 0
CC(C)N(CC#CC(O)(c1ccccc1)c1ccccc1)CCO | 0 | 42 | 0 | 0 | 0
O=C1c2ccccc2-c2onc3ccc(Oc4ccccc4)c1c23 | 66.8 | 0 | 0 | 43.2 | 0
COc1ccc(Cc2nc3ccc(C(=O)N(C)Cc4nccn4C)cc3o2)cc1 | 0 | 0 | 0 | 0 | 0
SMILES | TAAR1 antagonist | M4 antag | M4 PAM | TAAR1 agonist | CHRM4 agonist
O=C(NCc1cccnc1)c1csc([C@H]2C[C@H](O)[C@@H](CO)O2)n1 | 0 | 0 | 0 | 0 | 0
COc1ccc(C2=Nn3c(nnc3-c3ccc(OC)cc3)SC2)cc1 | 0 | 27.6 | 0 | 0 | 0
CCC1CCCCN1S(=O)(=O)c1ccc(NC(=O)c2nc(S(C)(=O)=O)ncc2Cl)cc1 (configuration not stated) | 56.5 | 58.6 | 0 | 0 | 0
O=C(Nc1ccc(N2CCN(C(=O)c3ccco3)CC2)cc1)c1ccc([N+](=O)[O-])cc1Cl | 0 | 0 | 0 | 0 | 0
COc1ccc(C(=O)NNC(=S)NC(=O)c2cccnc2)cc1 | 0 | 0 | 0 | 0 | 0
O=C1c2ccccc2C(Nc2ccccc2)N1Cc1ccc2c(c1)OCO2 (configuration not stated) | 0 | 0 | 0 | 0 | 0
CCN1CCN(C(=O)c2cc3c(OC)c(OC)c(OC)cc3[nH]2)CC1 | 0 | 61 | 0 | 0 | 0
CSCCC(NC(=O)COc1ccccc1)C(=O)N(C)Cc1c(F)cccc1Cl (configuration not stated) | 52 | 0 | 0 | 0 | 0
CCOC(=O)c1cc2c(nc1N)CC(C)(CC)OC2 (configuration not stated) | 0 | 0 | 17 | 0 | 0
Cc1ccc(Nc2nc(N3CCOCC3)c3ccccc3n2)cc1 | 0 | 0 | 0 | 0 | 0
COc1ccc(/C=C/CN2CCC(Oc3ccc(C(=O)N4CCCCC4)cc3)CC2)cc1 | 0 | 31 | 0 | 0 | 0
CCn1c2ccccc2c2cc(/C=N/NC(=O)c3cc(O)cc(O)c3)ccc21 | 0 | 0 | 0 | 0 | 0
CCCCC1CC2=C(C(=O)OC(C)(C)O2)C(c2ccc3ccccc3c2)O1 (configuration not stated) | 0 | 0 | 0 | 0 | 0
CN(C(=O)c1cccc(NC(=O)Cc2cccc(NC(=O)C3CCCN(C(=O)C4CCCCC4)C3)c2)c1)C1CCC1 (configuration not stated) | 0 | 0 | 0 | 0 | 0
Cc1ccc(NC(=O)CSc2nnnn2C2CCCC2)cc1S(=O)(=O)N1CCOCC1 | 0 | 0 | 0 | 0 | 0
C(=CCSc1ccccn1)CSc1ccccn1 | 0 | - | - | 0 | -
O=C(NCc1ccc2c(c1)OCO2)c1nc(S(=O)(=O)Cc2ccccc2F)ncc1Cl | 0 | 38.1 | 0 | 0 | 0
CCCCc1c(-c2ccccc2OC)ncn1Cc1cccc(C)c1 | 0 | - | - | 0 | -
CCOc1ccc(N(C)S(=O)(=O)c2cc(-c3cc(C)no3)ccc2C)cc1 | 65 | 0 | 0 | 0 | 0
C/C(=N\NC(=O)c1nnn(-c2nonc2N)c1-c1cccs1)c1ccc(O)cc1 | 0 | 0 | 0 | 0 | 0
CCN(CC)CCOC(=O)c1ccc(NC(=O)c2ccc(Cl)c(S(=O)(=O)N3CCCCCC3)c2)cc1 | 0 | 35.8 | 0 | 0 | 0
Cc1ccccc1C(=O)NC1CCCCN(C)C1=O (configuration not stated) | 0 | - | - | 0 | -
CC(=O)Nc1ccc2c(c1)OCCOCCOc1cc(NC(C)=O)ccc1OCCO2 | 0 | 27 | 0 | 0 | 0
O=C(O)CN(c1ccccn1)S(=O)(=O)c1ccc(Cl)cc1 | 0 | 0 | 19.7 | 0 | 0
COc1cccc2c1OCC/C2=N\NC(=O)COc1ccccc1C | 0 | 0 | 23 | 0 | 0
O=C1C=CC(O)C2(CO)OC12 (configuration not stated) | 0 | 0 | 0 | 0 | 0
Cn1c(Br)nc2c1c(=O)n(CC(O)COc1ccccc1)c(=O)n2C (configuration not stated) | 0 | 0 | 0 | 0 | 34
